# Reference: publication PMC12799544 (Molecular Pharmacology, 2025)
# Where “and” joins values, the source holds several entries; their conditions need not be identical. Equal entries are not always repeated.
# How the values were obtained:
# RyR2 [1] = target: T1, RyR2 (Sus scrofa, UniProt A0A5G2R1W3); test: RyR2 single-channel recording in artificial lipid bilayers; assay type: biochemical, porcine
# Method in brief: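 Porcine cardiac SR vesicles were fused into PE:PS:PC (5:3:2) bilayers with symmetric 250 mM Cs+ and TES pH 7.4. The cis side held 0.1 μM free Ca (CaCl2/BAPTA) plus 2 mM ATP, at 23 ± 2 °C and +40 mV. Compound (0.01–10 or 1–100 μM) was added cis with DMSO <0.1%. Po came from 30–60 s at a 50% threshold, relative to vehicle on the same channel. Dwell times were fitted with 2 exponentials; 4-parameter fit.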
# RyR1 [2] = target: T2, RyR1 (Sus scrofa, UniProt P16960); test: RyR1 single-channel recording in artificial lipid bilayers; assay type: biochemical, porcine
# Method in brief: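 Porcine longissimus dorsi SR vesicles were fused into PE:PS:PC (5:3:2) bilayers with symmetric 250 mM Cs+ and TES pH 7.4. The cis side held 0.1 μM free Ca (CaCl2/BAPTA) plus 2 mM ATP, at 23 ± 2 °C. Compound was added cis by aliquot or local perfusion, DMSO <0.1%. Po came from 30–60 s recordings, 50% amplitude threshold, 1 kHz filter. Nonlinear 4-parameter concentration-response fit.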
# RyR2 [3] = target: T1, RyR2; test: [3H]-ryanodine ligand binding assay, cardiac SR membrane; design: species or system porcine
# Method in brief: (§1)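 Porcine cardiac SR (3 mg/mL) was incubated 3 h at 37 °C with 7.5 nM [3H]-ryanodine and compound in 20 mM PIPES pH 7.0, 150 mM KCl, 5 mM ATP, 0.1 μM calmodulin and 0.1 μM free Ca (1 mM EGTA). Nonspecific binding used 15 μM cold ryanodine; maximal binding used 5 mM AMP-PNP plus 20 mM caffeine. Bound label was counted by filtration and scintillation, normalized to vehicle; 4-parameter fit.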
# RyR1 [4] = target: T2, RyR1; test: [3H]-ryanodine ligand binding assay, skeletal SR membrane; design: species or system porcine
# Method in brief: as §1, with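 “skeletal” for “cardiac”, “(1” for “(3”, “10” for “7.5”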
# RyR2 [5] = target: RyR2 (Mus musculus, UniProt E9Q401); test: Ca spark assay in permeabilized ventricular cardiomyocytes; assay type: cell-based, C57BL/6J mice; details: for Concentration dependence of Ca spark frequency: increasing concentrations
# Method in brief: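 Mouse ventricular myocytes (C57BL/6J, 12–18 weeks, both sexes) attached 10 min on laminin at room temperature, saponin-permeabilized (40 μg/mL, 40 s), then bathed 15 min in pH 7.2 internal solution (5 mM MgATP, 0.5 mM EGTA, 0.12 mM CaCl2, Fluo-4) with 0.1% DMSO or test compound. Confocal x-t sparks in brick-shaped cells; caffeine used as reference activator. Hierarchical mixed-effects statistics; 4-parameter concentration-response fit.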
# [6] = Caco-2 bidirectional permeability assay; assay type: in vitro ADME, human; details: human, Caco-2, pH 7.4
# Method in brief: (§2)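 Caco-2 monolayers (passages 55–65) grown 21 days on 0.4 μm Transwell inserts and used only above 1000 Ω·cm2 TEER. Compound at 10 μM in HBSS (<1% DMSO) was dosed apically or basally. Samples at 0 and 2 h were analyzed by LC-MS for Papp, efflux ratio and recovery. Integrity was checked afterwards by lucifer yellow flux (≤0.5%).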
# Caco-2 cell monolayer = test: Caco-2 bidirectional permeability assay; assay type: in vitro ADME, human; details: recovery
# Method in brief: as §2
# [7] = Parallel artificial membrane permeability assay; assay type: in vitro ADME
# Method in brief: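 Donor compound at 500 μM in PBS pH 7.4 with TPGS, across hydrophobic membranes pretreated with 1% lecithin in n-dodecane, into PBS acceptor. Incubated 14–18 h at room temperature in a humidified chamber. Donor and acceptor were quantified by LC-MS; Papp, percent recovery and percent diffusion came from ratio formulas.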
# RyR2 [8] = details: cited from earlier work
# RyR2 (Mus musculus, UniProt E9Q401), sequence (E9Q401 whole entry): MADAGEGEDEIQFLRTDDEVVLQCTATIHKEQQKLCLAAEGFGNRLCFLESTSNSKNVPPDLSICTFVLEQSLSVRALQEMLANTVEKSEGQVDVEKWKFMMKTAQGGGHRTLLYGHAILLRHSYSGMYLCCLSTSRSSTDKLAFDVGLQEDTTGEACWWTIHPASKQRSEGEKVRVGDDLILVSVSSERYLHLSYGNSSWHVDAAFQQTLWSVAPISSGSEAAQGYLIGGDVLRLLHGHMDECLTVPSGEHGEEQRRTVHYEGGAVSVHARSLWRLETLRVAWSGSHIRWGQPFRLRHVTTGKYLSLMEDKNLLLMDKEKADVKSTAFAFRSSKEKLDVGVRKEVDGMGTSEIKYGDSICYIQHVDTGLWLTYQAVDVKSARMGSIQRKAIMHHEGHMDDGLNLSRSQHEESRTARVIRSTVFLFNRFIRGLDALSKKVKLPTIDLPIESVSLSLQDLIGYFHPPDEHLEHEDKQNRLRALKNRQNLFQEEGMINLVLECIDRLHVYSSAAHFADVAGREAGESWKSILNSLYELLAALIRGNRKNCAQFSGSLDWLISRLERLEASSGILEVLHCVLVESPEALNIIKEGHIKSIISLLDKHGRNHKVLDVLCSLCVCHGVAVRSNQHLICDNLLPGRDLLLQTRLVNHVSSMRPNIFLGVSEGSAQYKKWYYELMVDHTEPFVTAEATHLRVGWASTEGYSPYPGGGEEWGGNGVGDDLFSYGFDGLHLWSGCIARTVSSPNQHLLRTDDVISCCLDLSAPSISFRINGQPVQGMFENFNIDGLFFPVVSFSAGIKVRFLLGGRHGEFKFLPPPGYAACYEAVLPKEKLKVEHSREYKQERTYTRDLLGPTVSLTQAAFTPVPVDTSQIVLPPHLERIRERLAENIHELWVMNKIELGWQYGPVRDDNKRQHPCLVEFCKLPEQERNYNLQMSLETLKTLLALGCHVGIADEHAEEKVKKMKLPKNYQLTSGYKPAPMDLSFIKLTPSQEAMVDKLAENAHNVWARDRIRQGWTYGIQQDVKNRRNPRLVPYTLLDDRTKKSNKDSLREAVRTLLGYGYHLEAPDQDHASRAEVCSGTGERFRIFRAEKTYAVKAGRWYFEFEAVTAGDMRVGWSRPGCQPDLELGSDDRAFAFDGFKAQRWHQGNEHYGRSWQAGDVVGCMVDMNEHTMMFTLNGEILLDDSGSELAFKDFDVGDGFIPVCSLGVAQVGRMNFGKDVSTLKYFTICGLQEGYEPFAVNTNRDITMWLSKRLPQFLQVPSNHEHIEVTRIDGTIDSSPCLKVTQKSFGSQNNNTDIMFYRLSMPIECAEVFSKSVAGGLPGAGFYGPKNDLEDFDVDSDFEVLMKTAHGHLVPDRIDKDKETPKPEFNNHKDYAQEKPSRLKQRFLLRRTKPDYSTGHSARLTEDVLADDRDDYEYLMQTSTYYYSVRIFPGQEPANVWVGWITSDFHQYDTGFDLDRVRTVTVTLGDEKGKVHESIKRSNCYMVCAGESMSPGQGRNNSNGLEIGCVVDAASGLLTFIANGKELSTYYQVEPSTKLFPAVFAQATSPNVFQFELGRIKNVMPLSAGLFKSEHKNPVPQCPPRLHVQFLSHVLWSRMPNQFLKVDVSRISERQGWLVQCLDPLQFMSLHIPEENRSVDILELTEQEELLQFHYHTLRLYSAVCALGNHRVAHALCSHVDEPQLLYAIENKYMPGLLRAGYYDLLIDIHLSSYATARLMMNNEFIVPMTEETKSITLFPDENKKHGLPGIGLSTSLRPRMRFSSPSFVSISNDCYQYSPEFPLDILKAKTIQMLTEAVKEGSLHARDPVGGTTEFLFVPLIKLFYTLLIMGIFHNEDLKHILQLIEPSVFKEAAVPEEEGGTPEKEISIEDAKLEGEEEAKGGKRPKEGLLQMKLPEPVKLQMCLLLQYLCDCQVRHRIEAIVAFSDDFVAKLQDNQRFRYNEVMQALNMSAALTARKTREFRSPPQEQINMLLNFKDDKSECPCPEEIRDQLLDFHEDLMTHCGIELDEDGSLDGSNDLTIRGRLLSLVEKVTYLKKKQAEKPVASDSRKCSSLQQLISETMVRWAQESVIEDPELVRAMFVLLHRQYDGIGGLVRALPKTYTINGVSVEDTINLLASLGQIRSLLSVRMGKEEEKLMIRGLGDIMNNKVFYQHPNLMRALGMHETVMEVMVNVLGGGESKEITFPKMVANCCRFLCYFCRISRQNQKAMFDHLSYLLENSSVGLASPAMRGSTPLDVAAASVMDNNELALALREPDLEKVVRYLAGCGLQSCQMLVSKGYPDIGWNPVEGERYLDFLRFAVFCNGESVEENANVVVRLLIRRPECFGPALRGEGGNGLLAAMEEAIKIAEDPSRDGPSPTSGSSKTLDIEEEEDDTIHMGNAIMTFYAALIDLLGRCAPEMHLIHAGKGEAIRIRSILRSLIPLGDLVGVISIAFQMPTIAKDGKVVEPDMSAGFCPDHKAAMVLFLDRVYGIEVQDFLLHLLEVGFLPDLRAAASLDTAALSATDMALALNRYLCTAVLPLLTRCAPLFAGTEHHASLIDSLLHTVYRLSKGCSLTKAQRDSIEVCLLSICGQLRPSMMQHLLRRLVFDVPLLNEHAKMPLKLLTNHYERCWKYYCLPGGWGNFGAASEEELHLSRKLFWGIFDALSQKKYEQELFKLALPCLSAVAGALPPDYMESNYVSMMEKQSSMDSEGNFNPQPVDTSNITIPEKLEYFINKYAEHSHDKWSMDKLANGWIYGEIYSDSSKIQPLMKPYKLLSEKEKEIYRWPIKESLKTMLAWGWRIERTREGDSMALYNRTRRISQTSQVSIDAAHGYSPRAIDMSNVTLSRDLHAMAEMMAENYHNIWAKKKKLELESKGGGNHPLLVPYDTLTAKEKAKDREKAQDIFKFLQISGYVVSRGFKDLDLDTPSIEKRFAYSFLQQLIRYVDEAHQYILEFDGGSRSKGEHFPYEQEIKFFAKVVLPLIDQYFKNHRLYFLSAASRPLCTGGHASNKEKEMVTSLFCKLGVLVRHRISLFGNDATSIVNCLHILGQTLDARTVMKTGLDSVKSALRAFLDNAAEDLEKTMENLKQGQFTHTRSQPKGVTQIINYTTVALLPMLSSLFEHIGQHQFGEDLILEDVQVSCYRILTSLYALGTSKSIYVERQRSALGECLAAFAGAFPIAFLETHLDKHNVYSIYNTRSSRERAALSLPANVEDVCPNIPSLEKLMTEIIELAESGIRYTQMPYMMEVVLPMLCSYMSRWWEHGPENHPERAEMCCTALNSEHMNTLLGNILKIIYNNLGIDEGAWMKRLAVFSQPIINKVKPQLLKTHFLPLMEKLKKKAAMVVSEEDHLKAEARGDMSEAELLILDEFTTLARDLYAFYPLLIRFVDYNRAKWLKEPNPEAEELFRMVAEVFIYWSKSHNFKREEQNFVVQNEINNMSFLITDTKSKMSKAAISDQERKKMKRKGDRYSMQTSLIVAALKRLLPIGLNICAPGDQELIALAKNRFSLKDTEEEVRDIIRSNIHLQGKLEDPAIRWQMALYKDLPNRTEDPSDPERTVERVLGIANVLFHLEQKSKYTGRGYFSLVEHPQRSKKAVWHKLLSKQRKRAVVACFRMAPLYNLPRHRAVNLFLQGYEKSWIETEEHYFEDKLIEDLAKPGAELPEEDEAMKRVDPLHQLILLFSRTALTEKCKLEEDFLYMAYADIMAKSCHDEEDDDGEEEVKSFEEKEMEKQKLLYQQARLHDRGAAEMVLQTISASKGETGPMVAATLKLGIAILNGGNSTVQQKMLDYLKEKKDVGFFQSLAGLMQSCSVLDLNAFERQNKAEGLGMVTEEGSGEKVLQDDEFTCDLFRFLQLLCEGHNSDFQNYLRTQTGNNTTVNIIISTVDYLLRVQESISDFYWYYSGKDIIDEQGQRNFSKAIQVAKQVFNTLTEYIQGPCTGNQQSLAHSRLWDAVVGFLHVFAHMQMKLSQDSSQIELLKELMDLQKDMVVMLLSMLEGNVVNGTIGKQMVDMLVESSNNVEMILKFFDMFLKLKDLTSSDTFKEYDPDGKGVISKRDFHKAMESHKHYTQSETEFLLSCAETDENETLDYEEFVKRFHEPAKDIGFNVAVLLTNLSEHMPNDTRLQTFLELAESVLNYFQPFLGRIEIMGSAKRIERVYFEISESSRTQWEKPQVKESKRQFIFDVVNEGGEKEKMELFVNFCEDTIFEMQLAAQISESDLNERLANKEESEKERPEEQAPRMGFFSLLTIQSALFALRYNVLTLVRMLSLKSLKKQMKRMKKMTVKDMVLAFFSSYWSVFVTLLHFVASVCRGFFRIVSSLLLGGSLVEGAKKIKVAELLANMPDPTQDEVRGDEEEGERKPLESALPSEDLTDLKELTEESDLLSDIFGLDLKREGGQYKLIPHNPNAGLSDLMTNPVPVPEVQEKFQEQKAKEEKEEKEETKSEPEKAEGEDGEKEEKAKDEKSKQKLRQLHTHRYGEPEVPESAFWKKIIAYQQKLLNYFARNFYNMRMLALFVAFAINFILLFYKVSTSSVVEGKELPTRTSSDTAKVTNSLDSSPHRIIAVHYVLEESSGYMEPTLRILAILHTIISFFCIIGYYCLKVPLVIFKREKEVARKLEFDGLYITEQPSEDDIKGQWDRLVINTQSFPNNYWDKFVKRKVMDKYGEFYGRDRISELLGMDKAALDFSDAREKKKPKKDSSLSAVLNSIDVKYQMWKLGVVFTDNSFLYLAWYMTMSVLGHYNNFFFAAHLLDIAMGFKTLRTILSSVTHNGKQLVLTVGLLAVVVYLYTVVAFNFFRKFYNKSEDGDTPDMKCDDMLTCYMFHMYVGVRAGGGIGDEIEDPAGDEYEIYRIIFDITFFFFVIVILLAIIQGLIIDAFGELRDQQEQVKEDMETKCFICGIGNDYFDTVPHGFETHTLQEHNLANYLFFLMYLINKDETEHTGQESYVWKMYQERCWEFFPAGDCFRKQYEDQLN
smiles,measurement,setting,value
"CCCCC[C@@H]1OC(=O)[C@@H](C)N(C)C(=O)[C@H](CCCCC)OC(=O)[C@@H](C)N(C)C(=O)[C@H](CC(=O)O)OC(=O)[C@@H](C)N(C)C(=O)[C@H](CCCCC)OC(=O)[C@@H](C)N(C)C1=O [activert, 2-((2S,5R,8S,11R,14S,17R,20S,23R)-4,5,10,11,16,17,22,23-Octamethyl-3,6,9,12,15,18,21,24-octaoxo-8,14,20-tripentyl-1,7,13,19-tetraoxa-4,10,16,22-tetraazacyclotetracosan-2-yl)acetic acid]",IC50,RyR2 [1],~32.2 µM
same,EC50,"RyR2 [1]; EC50, activation of RyR2 single-channel Po, pCa 7, 2 mM ATP, +40 mV, 95% CI 1.4–63.1 μM",~30 µM and ~32.2 µM
same,Mean closed duration,RyR2 [1]; activert ≥50 μM versus vehicle,decreased
same,Mean open duration,RyR2 [1]; activert ≥50 μM versus vehicle,without altering
same,Potency on RyR2 compared with ent-verticilide (fold less potent),RyR2 [1]; compared with ent-verticilide,~100 fold
same,Emax,"RyR2 [1]; read-out: Emax, partial activation of RyR2 single-channel Po",~34%
same,EC50,RyR1 [2],~10.5 µM
same,Emax,"RyR1 [2]; read-out: Emax, increase of RyR1 single-channel Po",~14.4%
same,EC50,RyR2 [3],~46 µM
same,Emax,"RyR2 [3]; read-out: Emax, increase of [3H]-ryanodine binding to RyR2 normalized to vehicle",~29%
same,EC50,RyR1 [4],~9 µM
same,Emax,"RyR1 [4]; read-out: Emax, increase of [3H]-ryanodine binding to RyR1 normalized to vehicle",~17%
same,Average duration of the Ca spark,RyR2 [5]; 25 μM,modestly increased
same,Overall RyR2-mediated SR Ca leak,RyR2 [5]; 25 μM,elevated
same,Reduction of SR Ca load (amplitude of caffeine-induced Ca transient),RyR2 [5]; 25 μM,~10%
same,Size (amplitude or width) of the average Ca spark,RyR2 [5]; 25 μM,without changes
same,Ca spark frequency versus vehicle,"RyR2 [5]; 25 μM, 15 min, permeabilized cardiomyocytes",increase
same,Distribution of Ca spark duration compared with DMSO control,RyR2 [5]; 100 μM activert,prolonged
same,Concentration dependence of Ca spark frequency,RyR2 [5],dose-dependent increase
same,"Papp A→B at 2 h, 10 µM",[6],0.4 ×10⁻⁶ cm/s
same,"Papp B→A at 2 h, 10 µM",[6],1.1 ×10⁻⁶ cm/s
same,"Papp at 2 h, 10 µM",[6],< 1 ×10⁻⁶ cm/s
same,"efflux ratio at 2 h, 10 µM",[6],2.73
same,%R (A-B),Caco-2 cell monolayer; apical-to-basal,101%
same,%R (B-A),Caco-2 cell monolayer; basal-to-apical,80%
same,% Diffusion,[7]; PAMPA,7%
same,%R,[7]; PAMPA recovery,92%
same,Papp at 500 µM,"[7]; PAMPA, pH 7.4, Permeability (experimental permeability rate)",< 2 ×10⁻⁶ cm/s
O=C1CN(/N=C/c2ccc(-c3ccc([N+](=O)[O-])cc3)o2)C(O)=N1 [dantrolene],Maximal inhibition of RyR2,RyR2 [8],~50%
"Cn1c(=O)c2c(ncn2C)n(C)c1=O [caffeine, reference compound]",Ca spark duration with caffeine,RyR2 [5]; 1 mM caffeine,many long-lasting sparks
same,Concentration dependence of Ca spark frequency,RyR2 [5],dose-dependent response
